Eight compounds from ChEMBL document CHEMBL1136943, “Nocathiacin analogs: Synthesis and antibacterial activity of novel water-soluble amides” (Bioorg Med Chem Lett, 2009) can be followed below.

Molecules are shown by their SMILES. Values after ≈ are worked out from the molar mass of the structure shown.

The test system of test [1] is Staphylococcus aureus. Briefly: Antibacterial activity against Staphylococcus aureus MB2865 in liquid culture by turbidity method. The format is functional. An outline of the steps:
(§1)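 MIC is the lowest concentration giving 100% inhibition of bacterial growth in liquid culture, read by turbidity.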

The subject of test [2] is Streptococcus pneumoniae. Kind of test: Antibacterial activity against Streptococcus pneumoniae CL2883 in liquid culture by turbidity method. The format is functional. In outline:
as §1

Test [3] has as its system Enterococcus faecalis. Kind of test: Antibacterial activity against Enterococcus faecalis C21560 in liquid culture by turbidity method. The format is functional. In outline:
as §1

Test [4] deals with Staphylococcus aureus. Briefly: Antibacterial activity against Staphylococcus aureus infected in mouse model assessed as reduction of >= 2 log 10 cfu kidney burden. The format is functional. An outline of the steps: (§2)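 Systemic S. aureus infection mouse model (SATOA). Compounds were given iv; […]. Kidney bacterial burden (cfu) was compared with untreated control. ED99 is the dose giving a reduction of at least 2 log10 cfu in kidney burden.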

For test [5], the target named is T1, Type-2 angiotensin II receptor (Homo sapiens, UniProt P50052).
T1 sequence (P50052 whole entry): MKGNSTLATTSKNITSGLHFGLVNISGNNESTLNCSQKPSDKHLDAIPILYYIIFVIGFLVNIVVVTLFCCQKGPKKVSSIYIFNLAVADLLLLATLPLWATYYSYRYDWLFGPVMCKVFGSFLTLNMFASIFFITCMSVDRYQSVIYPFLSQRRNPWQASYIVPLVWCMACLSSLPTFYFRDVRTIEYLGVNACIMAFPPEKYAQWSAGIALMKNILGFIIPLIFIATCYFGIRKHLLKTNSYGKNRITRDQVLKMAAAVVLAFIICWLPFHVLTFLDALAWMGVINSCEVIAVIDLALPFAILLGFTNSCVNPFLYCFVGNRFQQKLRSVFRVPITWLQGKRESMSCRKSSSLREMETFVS
Briefly: Inhibition of AT2 receptor. In outline:
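AT2 IC50 derived from four dose levels per compound, following a published protocol.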

In test [6] the test system is Staphylococcus aureus. Kind of test: Antibacterial activity against Staphylococcus aureus infected iv bid dosed mouse model assessed as reduction of colony forming unit in kidney. It counts as functional. In outline:
as §2

As to `CO/C(C)=C1/NC(=O)[C@H]([C@@H](C)O)NC(=O)c2csc(n2)-c2cc(O)c(-c3nc(C(=O)NCCNC(=O)CN(C)C)cs3)nc2-c2csc(n2)[C@@H]2COC(=O)c3c4c5c(cccc5n3O)COC(=O)[C@@H](O[C@H]3C[C@](C)(O)[C@H](N(C)C)[C@H](C)O3)[C@@H](OC4)[C@H](NC(=O)c3csc1n3)c1nc(cs1)C(=O)N2`, the MIC turned out to be 0.019 µg/mL (≈ 0.0127 µM) in test [1], 0.59 ng/mL (≈ 0.000394 µM) in test [2] and 0.09 µg/mL (≈ 0.0601 µM) in test [3]. The ED99 in test [4] stood at 0.2 mg/kg. It took 78 nM to reach half-maximal inhibition in test [5] (IC50).

For the compound `CO/C(C)=C1/NC(=O)[C@H]([C@@H](C)O)NC(=O)c2csc(n2)-c2cc(O)c(-c3nc(C(=O)N4CCN(C)CC4)cs3)nc2-c2csc(n2)[C@@H]2COC(=O)c3c4c5c(cccc5n3O)COC(=O)[C@@H](O[C@H]3C[C@](C)(O)[C@H](N(C)C)[C@H](C)O3)[C@@H](OC4)[C@H](NC(=O)c3csc1n3)c1nc(cs1)C(=O)N2`, the MIC was found to be 0.06 µg/mL (≈ 0.0413 µM) in test [1], 15 ng/mL (≈ 0.0103 µM) in test [2] and 0.06 µg/mL (≈ 0.0413 µM) in test [3]. In addition, the ED99 in test [4] stood at 0.24 mg/kg. In test [5], the IC50 is 102 nM.

With `CC(=O)NC[C@H]1CN(c2ccc(N3CCOCC3)c(F)c2)C(=O)O1` [LINEZOLID], the ED99 in test [6] came to 12 mg/kg.

Take `CO/C(C)=C1/NC(=O)[C@H]([C@@H](C)O)NC(=O)c2csc(n2)-c2cc(O)c(-c3nc(C(=O)NCCNC(=O)CN4CCOCC4)cs3)nc2-c2csc(n2)[C@@H]2COC(=O)c3c4c5c(cccc5n3O)COC(=O)[C@@H](O[C@H]3C[C@](C)(O)[C@H](N(C)C)[C@H](C)O3)[C@@H](OC4)[C@H](NC(=O)c3csc1n3)c1nc(cs1)C(=O)N2`: the MIC was determined as 0.0038 µg/mL (≈ 0.00247 µM) in test [1], 0.48 ng/mL (≈ 0.000312 µM) in test [2] and 0.06 µg/mL (≈ 0.039 µM) in test [3]. Besides, the ED99 in test [4] amounted to 0.05 mg/kg. Also, the IC50 in test [5] came out at 250 nM.

Take `CO/C(C)=C1/NC(=O)[C@H]([C@@H](C)O)NC(=O)c2csc(n2)-c2cc(OC)c(-c3nc(C(=O)NCCCN4CCN(C)CC4)cs3)nc2-c2csc(n2)[C@@H]2COC(=O)c3c4c5c(cccc5n3O)COC(=O)[C@@H](O[C@H]3C[C@](C)(O)[C@H](N(C)C)[C@H](C)O3)[C@@H](OC4)[C@H](NC(=O)c3csc1n3)c1nc(cs1)C(=O)N2`: in test [1], 0.09 µg/mL (≈ 0.0591 µM) was the least that counted as inhibitory (MIC). In test [5], this compound yielded an IC50 of 850 nM.

Consider `CO/C(C)=C1/NC(=O)[C@H]([C@@H](C)O)NC(=O)c2csc(n2)-c2cc(O)c(-c3nc(C(=O)NCC(=O)N4CCN(C)CC4)cs3)nc2-c2csc(n2)[C@@H]2COC(=O)c3c4c5c(cccc5n3O)COC(=O)[C@@H](O[C@H]3C[C@](C)(O)[C@H](N(C)C)[C@H](C)O3)[C@@H](OC4)[C@H](NC(=O)c3csc1n3)c1nc(cs1)C(=O)N2`, for which the MIC stood at 0.0038 µg/mL (≈ 0.00252 µM) in test [1], 0.48 ng/mL (≈ 0.000318 µM) in test [2] and 0.03 µg/mL (≈ 0.0199 µM) in test [3]. Also, the ED99 in test [4] worked out at 0.13 mg/kg.

Regarding `CO/C(C)=C1/NC(=O)[C@H]([C@@H](C)O)NC(=O)c2csc(n2)-c2cc(O)c(-c3nc(C(=O)O)cs3)nc2-c2csc(n2)[C@@H]2COC(=O)c3c4c5c(cccc5n3O)COC(=O)[C@@H](O[C@H]3C[C@](C)(O)[C@H](N(C)C)[C@H](C)O3)[C@@H](OC4)[C@H](NC(=O)c3csc1n3)c1nc(cs1)C(=O)N2` [NOCATHIACIN ACID], the MIC was 8 µg/mL (≈ 5.84 µM) in test [1], 2000 ng/mL (≈ 1.46 µM) in test [2] and more than 8 µg/mL in test [3]. The same compound displayed an IC50 in test [5] of 1120 nM.

Regarding `CO/C(C)=C1/NC(=O)[C@H]([C@@H](C)O)NC(=O)c2csc(n2)-c2cc(O)c(-c3nc(C(=O)NCCN(C)C)cs3)nc2-c2csc(n2)[C@@H]2COC(=O)c3c4c5c(cccc5n3O)COC(=O)[C@@H](O[C@H]3C[C@](C)(O)[C@H](N(C)C)[C@H](C)O3)[C@@H](OC4)[C@H](NC(=O)c3csc1n3)c1nc(cs1)C(=O)N2`, the results for the minimum inhibitory concentration (MIC) in test [1], in test [2] and in test [3] were 0.015 µg/mL (≈ 0.0104 µM), 0.46 ng/mL (≈ 0.00032 µM) and 0.06 µg/mL (≈ 0.0417 µM), respectively. For the same compound, the ED99 in test [4] worked out at 0.17 mg/kg. Half-maximal inhibition in test [5] (IC50) required 190 nM.
